Results: ChEMBL document CHEMBL3259728, “Design, synthesis and biological evaluation of some novel substituted quinazolines as antitumor agents” (2014)

Assays:
Assay type in all cases: functional
M14 [1] = assay: Cytotoxicity against human M14 cells after 48 hrs by SRB assay; conditions: M14, 48 h
In short: (§1)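 NCI 60-cell-line panel of human tumour lines from nine cancer types. Continuous 48 h exposure at five 10-fold dilutions from 10^-4 to 10^-8 M, with 5-FU as positive control. SRB protein stain read spectrophotometrically at time zero, untreated control and each concentration. GI50, TGI and LC50 were derived from the [(Ti−Tz)/(C−Tz)]×100 growth relations, and out-of-range values are given as > or < the tested limits.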

Malme-3M [2] = assay: Growth inhibition of human MALME-3M cells assessed as cell growth at 10^-7 M after 48 hrs by SRB assay; conditions: read-out: Activity
U-251 = assay: Growth inhibition of human U251 cells assessed as cell growth at 10^-8 M after 48 hrs by SRB assay; conditions: U-251, 48 h, read-out: Activity
SR [3] = assay: Cytotoxicity against human SR cells after 48 hrs by SRB assay; in short: as §1
SNB-19 = assay: Growth inhibition of human SNB19 cells assessed as cell growth at 10^-6 M after 48 hrs by SRB assay; conditions: SNB-19, 48 h, read-out: Activity
[4] = Growth inhibition of human OVCAR5 cells assessed as cell growth at 10^-4 M after 48 hrs by SRB assay; conditions: OVCAR-5, 48 h, read-out: Activity
NCI-H322M [5] = assay: Growth inhibition of human NCI-H322M cells assessed as cell growth at 10^-6 M after 48 hrs by SRB assay; conditions: read-out: Activity
[6] = Growth inhibition of human UACC62 cells assessed as cell growth at 10^-5 M after 48 hrs by SRB assay; conditions: UACC-62, 48 h, read-out: Activity
[7] = Growth inhibition of human NCI-ADR-RES cells assessed as cell growth at 10^-7 M after 48 hrs by SRB assay; conditions: read-out: Activity
Malme-3M [8] = assay: Cytotoxicity against human MALME-3M cells after 48 hrs by SRB assay; in short: as §1
[9] = Growth inhibition of human HCT15 cells assessed as cell growth at 10^-8 M after 48 hrs by SRB assay; conditions: HCT-15, 48 h, read-out: Activity
KM12 = assay: Growth inhibition of human KM12 cells assessed as cell growth at 10^-8 M after 48 hrs by SRB assay; conditions: KM12, 48 h, read-out: Activity
ACHN = assay: Cytotoxicity against human ACHN cells after 48 hrs by SRB assay; in short: as §1
SF-268 = assay: Growth inhibition of human SF268 cells assessed as cell growth at 10^-6 M after 48 hrs by SRB assay; conditions: SF-268, 48 h, read-out: Activity
[10] = Growth inhibition of human EKVX cells assessed as cell growth at 10^-4 M after 48 hrs by SRB assay; conditions: read-out: Activity
SK-OV-3 = assay: Growth inhibition of human SKOV3 cells assessed as cell growth at 10^-6 M after 48 hrs by SRB assay; conditions: SK-OV-3, 48 h, read-out: Activity
HOP-62 = assay: Growth inhibition of human HOP62 cells assessed as cell growth at 10^-7 M after 48 hrs by SRB assay; conditions: HOP-62, 48 h, read-out: Activity
NCI-H226 = assay: Growth inhibition of human NCI-H226 cells assessed as cell growth at 10^-8 M after 48 hrs by SRB assay; conditions: NCI-H226, 48 h, read-out: Activity
SR [11] = assay: Growth inhibition of human SR cells assessed as cell growth at 10^-4 M after 48 hrs by SRB assay; conditions: read-out: Activity
RPMI-8226 = assay: Cytotoxicity against human RPMI8226 cells after 48 hrs by SRB assay; conditions: RPMI-8226, 48 h; in short: as §1
[12] = Growth inhibition of human HCC2998 cells assessed as cell growth at 10^-6 M after 48 hrs by SRB assay; conditions: HCC 2998, 48 h, read-out: Activity
A498 [13] = assay: Growth inhibition of human A498 cells assessed as cell growth at 10^-4 M after 48 hrs by SRB assay; conditions: A498, 48 h, read-out: Activity
In short: (§2)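 Five-dose NCI panel protocol. Each dose (10^-4 to 10^-8 M, 10-fold steps) was given as 48 h continuous exposure, and protein was measured by SRB staining. Percentage growth at each level is [(Ti−Tz)/(C−Tz)]×100, where Tz is time-zero absorbance and C is untreated control.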

NCI-H322M [14] = assay: Growth inhibition of human NCI-H322M cells assessed as cell growth at 10^-8 M after 48 hrs by SRB assay; conditions: read-out: Activity
CAKI-1 = assay: Growth inhibition of human CAKI-1 cells assessed as cell growth at 10^-6 M after 48 hrs by SRB assay; conditions: CAKI-1, 48 h, read-out: Activity; in short: as §2
[15] = Growth inhibition of human HCT15 cells assessed as cell growth at 10^-4 M after 48 hrs by SRB assay; conditions: HCT-15, 48 h, read-out: Activity
BT-549 = assay: Cytotoxicity against human BT549 cells after 48 hrs by SRB assay; conditions: BT-549, 48 h; in short: as §1
[16] = Growth inhibition of human NCI-ADR-RES cells assessed as cell growth at 10^-6 M after 48 hrs by SRB assay; conditions: read-out: Activity
M14 [17] = assay: Growth inhibition of human M14 cells assessed as cell growth at 10^-6 M after 48 hrs by SRB assay; conditions: M14, 48 h, read-out: Activity
[18] = Growth inhibition of human MOLT4 cells assessed as cell growth at 10^-5 M after 48 hrs by SRB assay; conditions: MOLT-4, 48 h, read-out: Activity
Malme-3M [19] = assay: Growth inhibition of human MALME-3M cells assessed as cell growth at 10^-8 M after 48 hrs by SRB assay; conditions: read-out: Activity
A498 [20] = assay: Growth inhibition of human A498 cells assessed as cell growth at 10^-8 M after 48 hrs by SRB assay; conditions: A498, 48 h, read-out: Activity; in short: as §2
[21] = read-out: LC50 (the source's name)
[22] = read-out: pLC50 (the source's name) (converted)

Structure (SMILES): Cc1ccc(-c2nc3ccc(Cl)cc3c(=O)n2/N=C/c2ccccc2)cc1
- GI50 (M14 [1]; read-out: GI50): 56.2 µM
- CC50 (M14 [1]; [21]): > 100 µM
- TGI (M14 [1]; read-out: TGI): > 100 µM
- GI50 (M14 [1]; read-out: pGI50 (converted)): 56.2 µM
- CC50 (M14 [1]; [22]): > 100 µM
- TGI (M14 [1]; read-out: pTGI): > 100 µM
- growth at 0.1 µM (Malme-3M [2]): 76%
- growth at 0.01 µM (U-251): 99%
- GI50 (SR [3]; read-out: GI50): > 100 µM
- CC50 (SR [3]; [21]): > 100 µM
- TGI (SR [3]; read-out: TGI): > 100 µM
- GI50 (SR [3]; read-out: pGI50 (converted)): > 100 µM
- CC50 (SR [3]; [22]): > 100 µM
- TGI (SR [3]; read-out: pTGI): > 100 µM
- growth at 1 µM (SNB-19): 88%
- growth at 100 µM [4]: 61%
- growth at 1 µM (NCI-H322M [5]): 82%
- growth at 10 µM [6]: 62%
- growth at 0.1 µM [7]: 95%
- GI50 (Malme-3M [8]; read-out: GI50): 5.97 µM
- CC50 (Malme-3M [8]; [21]): > 100 µM
- TGI (Malme-3M [8]; read-out: TGI): > 100 µM
- GI50 (Malme-3M [8]; read-out: pGI50 (converted)): 6.03 µM
- CC50 (Malme-3M [8]; [22]): > 100 µM
- TGI (Malme-3M [8]; read-out: pTGI): > 100 µM
- growth at 0.01 µM [9]: 92%
- growth at 0.01 µM (KM12): 95%
- GI50 (ACHN; read-out: GI50): 0.627 µM
- CC50 (ACHN; [21]): > 100 µM
- TGI (ACHN; read-out: TGI): > 100 µM
- GI50 (ACHN; read-out: pGI50 (converted)): 0.631 µM
- CC50 (ACHN; [22]): > 100 µM
- TGI (ACHN; read-out: pTGI): > 100 µM
- growth at 1 µM (SF-268): 90%
- growth at 100 µM [10]: 11%
- growth at 1 µM (SK-OV-3): 93%
- growth at 0.1 µM (HOP-62): 89%
- growth at 0.01 µM (NCI-H226): 91%
- growth at 100 µM (SR [11]): 62%
- GI50 (RPMI-8226; read-out: GI50): > 100 µM
- CC50 (RPMI-8226; [21]): > 100 µM
- TGI (RPMI-8226; read-out: TGI): > 100 µM
- GI50 (RPMI-8226; read-out: pGI50 (converted)): > 100 µM
- CC50 (RPMI-8226; [22]): > 100 µM
- TGI (RPMI-8226; read-out: pTGI): > 100 µM
- growth at 1 µM [12]: 96%
- growth at 100 µM (A498 [13]): 17%
- growth at 0.01 µM (NCI-H322M [14]): 87%
- growth at 1 µM (CAKI-1): 77%
- growth at 100 µM [15]: 69%
- GI50 (BT-549; read-out: GI50): 100 µM
- CC50 (BT-549; [21]): > 100 µM
- TGI (BT-549; read-out: TGI): > 100 µM
- GI50 (BT-549; read-out: pGI50 (converted)): > 100 µM
- CC50 (BT-549; [22]): > 100 µM
- TGI (BT-549; read-out: pTGI): > 100 µM
- growth at 1 µM [16]: 89%
- growth at 1 µM (M14 [17]): 97%
- growth at 10 µM [18]: 88%
- growth at 0.01 µM (Malme-3M [19]): 92%
- growth at 0.01 µM (A498 [20]): 88%
